# Test results as given in ChEMBL document CHEMBL1125355, “Novel non-cross resistant diaminoanthraquinones as potential chemotherapeutic agents” (J Med Chem, 1992).
# Legend:
# RPMI-8226 [1] = experiment: In vitro inhibition of tumor cell growth in the human myeloma 8226 system.; type: functional, cell-based
# Outline: (§1)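 Cells trypsinized, seeded at 7500 cells/well, attached overnight. Serially diluted agent added to quadruplicate cultures; 24 h at 37 °C, 5% CO2, with [3H]thymidine 0.5 μCi/well during the last 4 h. Incorporation counted by scintillation; percent of media-only control from mean CPM. IC50 by linear forecast on a percent control vs log concentration plot.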
# RPMI-8226 [2] = experiment: In vitro inhibition of tumor cell growth in the human myeloma 8226/ADR system.; type: functional, cell-based; outline: as §1
# MCF7 [3] = experiment: In vitro inhibition of tumor cell growth in the human mammary carcinoma MCF-7/ADR system.; type: functional, cell-based; outline: as §1
# MCF7 [4] = experiment: In vitro inhibition of tumor cell growth in the human mammary tumor MCF-7 system; type: functional, cell-based; outline: as §1
# Homo sapiens [5] = organism: Homo sapiens; experiment: Tumor-specific activity against human gastric tumor type at 0.5 ug/mL concentration after 1 hr exposure time; Activity= no of responses/ no tested, 1/1; type: functional, Stomach
# Homo sapiens [6] = organism: Homo sapiens; experiment: Tumor-specific activity against human gastric tumor type at 5 ug/mL concentration after 1 hr exposure time; Activity= no of responses/ no tested, 2/2; type: functional, Stomach
# Homo sapiens [7] = organism: Homo sapiens; experiment: Tumor-specific activity against human gastric tumor type at 50 ug/mL concentration after 1 hr exposure time; Activity= no of responses/ no tested, 1/1; type: functional, Stomach
# Homo sapiens [8] = organism: Homo sapiens; experiment: Tumor-specific activity against human breast tumor type at 0.5 ug/mL concentration after 1 hr exposure time; Activity= no of responses/ no tested, 0/1; type: functional
# Homo sapiens [9] = organism: Homo sapiens; experiment: Tumor-specific activity against human breast tumor type at 5 ug/mL concentration after 1 hr exposure time; Activity= no of responses/ no tested, […]; type: functional
# Homo sapiens [10] = organism: Homo sapiens; experiment: Tumor-specific activity against human breast tumor type at 50 ug/mL concentration after 1 hr exposure time; Activity= no of responses/ no tested, […]; type: functional
# Homo sapiens [11] = organism: Homo sapiens; experiment: Tumor-specific activity against human lung, non-small cell tumor type at 0.5 ug/mL concentration after 1 hr exposure time; Activity= no of responses/ no of evaluable, 0/1; type: functional
# Homo sapiens [12] = organism: Homo sapiens; experiment: Tumor-specific activity against human ovary tumor type at 0.5 ug/mL concentration after 1 hr exposure time; Activity= no of responses/ no tested, 1/2; type: functional, Female gonad
# Homo sapiens [13] = organism: Homo sapiens; experiment: Tumor-specific activity against human ovary tumor type at 5 ug/mL concentration after 1 hr exposure time; Activity= no of responses/ no tested, 1/1; type: functional, Female gonad
# Homo sapiens [14] = organism: Homo sapiens; experiment: Tumor-specific activity against human ovary tumor type at 50 ug/mL concentration after 1 hr exposure time; Activity= no of responses/ no tested, 1/1; type: functional, Female gonad
# Homo sapiens [15] = organism: Homo sapiens; experiment: Tumor-specific activity against human total tumor type at 0.5 ug/mL concentration after 1 hr exposure time; Activity= no of responses/ no tested, 2/5; type: functional
# Homo sapiens [16] = organism: Homo sapiens; experiment: Tumor-specific activity against human total tumor type at 50 ug/mL concentration after 1 h exposure time; Activity= no of responses/ no tested, 5/5; type: functional
# Homo sapiens [17] = organism: Homo sapiens; experiment: Compound was tested in vitro for activity in a human tumor cloning system at 0.5 ug/mL concentration after 1 hr exposure time; type: functional
# Outline: (§2)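 Human tumor cloning assay on single-cell suspensions from patient solid tumors and effusions. Cells were exposed for 1 h at 37 °C in McCoy's 5A with 10% heat-inactivated FCS, washed twice, then plated at 5×10^5 cells/mL in 0.3% agar CMRL 1066 over a feeder layer. Colonies (>50 cells) were counted around day 14. A run was evaluable with ≥20 control colonies and under 30% survival with 200 μg/mL vanadate.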
# Homo sapiens [18] = organism: Homo sapiens; experiment: Compound was tested in vitro for activity in a human tumor cloning system at 0.5 ug/mL concentration after continuous exposure time; type: functional
# Outline: (§3)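 Human tumor cloning assay on single-cell suspensions from patient solid tumors and effusions. Drug from DMSO stock was mixed into 0.3% agar CMRL 1066 with the cells, at 5×10^5 cells/mL over a feeder layer, and left for continuous exposure. Colonies (>50 cells) were counted around day 14 by inverted microscope. A run was evaluable with ≥20 control colonies and under 30% survival with 200 μg/mL vanadate.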
# Homo sapiens [19] = organism: Homo sapiens; experiment: Compound was tested in vitro for activity in a human tumor cloning system at 5 ug/mL concentration after 1 hr exposure time; type: functional; outline: as §2
# Homo sapiens [20] = organism: Homo sapiens; experiment: Compound was tested in vitro for activity in a human tumor cloning system at 5 ug/mL concentration after continuous exposure time; type: functional; outline: as §3
# Homo sapiens [21] = organism: Homo sapiens; experiment: Compound was tested in vitro for activity in a human tumor cloning system at 50 ug/mL concentration after 1 hr exposure time; type: functional; outline: as §2
# Homo sapiens [22] = organism: Homo sapiens; experiment: Compound was tested in vitro for activity in a human tumor cloning system at 50 ug/mL concentration after continuous exposure time; type: functional; outline: as §3
# Homo sapiens [23] = organism: Homo sapiens; experiment: Tumor-specific activity against human lung, non-small cell tumor type at 50 ug/mL concentration after 1 hr exposure time; Activity= no of responses/ no of evaluable, […]; type: functional
# Homo sapiens [24] = organism: Homo sapiens; experiment: Tumor-specific activity against human total tumor type at 5 ug/mL concentration after 1 hr exposure time; Activity= no of responses/ no tested, 4/5
# Homo sapiens [25] = organism: Homo sapiens; experiment: Tumor-specific activity against human gastric tumor type at 0.5 ug/mL concentration after 1 hr exposure time; Activity= no of responses/ no tested,1/1; type: functional, Stomach
# Homo sapiens [26] = organism: Homo sapiens; experiment: Tumor-specific activity against human gastric tumor type at 5 ug/mL concentration after 1 hr exposure time; Activity= no of responses/ no tested,1/1; type: functional, Stomach
# Homo sapiens [27] = organism: Homo sapiens; experiment: Tumor-specific activity against human gastric tumor type at 50 ug/mL concentration after 1 hr exposure time; Activity= no of responses/ no tested,1/1; type: functional, Stomach
# Homo sapiens [28] = organism: Homo sapiens; experiment: Tumor-specific activity against human breast tumor type at 0.5 ug/mL concentration after 1 hr exposure time; Activity= no of responses/ no tested,0/2; type: functional
# Homo sapiens [29] = organism: Homo sapiens; experiment: Tumor-specific activity against human breast tumor type at 5 ug/mL concentration after 1 hr exposure time; Activity= no of responses/ no tested,1/2; type: functional
# Homo sapiens [30] = organism: Homo sapiens; experiment: Tumor-specific activity against human breast tumor type at 50 ug/mL concentration after 1 hr exposure time; Activity= no of responses/ no tested,1/2; type: functional
# Homo sapiens [31] = organism: Homo sapiens; experiment: Tumor-specific activity against human ovary tumor type at 0.5 ug/mL concentration after 1 hr exposure time; Activity= no of responses/ no tested,2/2; type: functional, Female gonad
# Homo sapiens [32] = organism: Homo sapiens; experiment: Tumor-specific activity against human ovary tumor type at 5 ug/mL concentration after 1 h exposure time; Activity= no of responses/ no tested,2/2; type: functional, Female gonad
# Homo sapiens [33] = organism: Homo sapiens; experiment: Tumor-specific activity against human ovary tumor type at 50 ug/mL concentration after 1 hr exposure time; Activity= no of responses/ no tested,2/2; type: functional, Female gonad
# Homo sapiens [34] = organism: Homo sapiens; experiment: Tumor-specific activity against human colon tumor type at 5 ug/mL concentration after 1 hr exposure time; Activity= no of responses/ no tested,4/5; type: functional
# Homo sapiens [35] = organism: Homo sapiens; experiment: Tumor-specific activity against human colon tumor type at 50 ug/mL concentration after 1 hr exposure time; Activity= no of responses/ no tested,4/5; type: functional
# Homo sapiens [36] = organism: Homo sapiens; experiment: Tumor-specific activity against human total tumor type at 0.5 ug/mL concentration after 1 hr exposure time; Activity= no of responses/ no tested,4/10; type: functional
# Homo sapiens [37] = organism: Homo sapiens; experiment: Tumor-specific activity against human total tumor type at 5 ug/mL concentration after 1 hr exposure time; Activity= no of responses/ no tested,8/10; type: functional
# Homo sapiens [38] = organism: Homo sapiens; experiment: Tumor-specific activity against human colon tumor type at 0.5 ug/mL concentration after 1 hr exposure time; Activity= no of responses/ no tested,[…]; type: functional
# Homo sapiens [39] = organism: Homo sapiens; experiment: Tumor-specific activity against human total tumor type at 50 ug/mL concentration after 1 hr exposure time; Activity= no of responses/ no tested,8/10; type: functional
smiles,measurement,setting,value
O=C1c2ccccc2C(=O)c2c(NCC(O)CNCc3ccccc3)ccc(NCC(O)CCl)c21 (centres undefined),IC50,RPMI-8226 [1],11100 nM
same,IC50,RPMI-8226 [2],14300 nM
same,IC50,MCF7 [3],12400 nM
same,IC50,MCF7 [4],8200 nM
CCCNCC(O)CNc1ccc(NCC(O)CCl)c2c1C(=O)c1ccccc1C2=O (centres undefined),IC50,RPMI-8226 [1],9600 nM
same,IC50,RPMI-8226 [2],12500 nM
same,IC50,MCF7 [3],8700 nM
same,IC50,MCF7 [4],3450 nM
CCN(CC)CC(O)CNc1ccc(NCC(O)CCl)c2c1C(=O)c1ccccc1C2=O (centres undefined),IC50,RPMI-8226 [1],210 nM
same,IC50,RPMI-8226 [2],70 nM
same,Activity,Homo sapiens [5],1
same,Activity,Homo sapiens [6],1
same,Activity,Homo sapiens [7],1
same,Activity,Homo sapiens [8],0
same,Activity,Homo sapiens [9],0
same,Activity,Homo sapiens [10],1
same,Activity,Homo sapiens [11],0
same,Activity,Homo sapiens [12],1
same,Activity,Homo sapiens [13],2
same,Activity,Homo sapiens [14],2
same,Activity,Homo sapiens [15],2
same,Activity,Homo sapiens [16],5
same,% responders at 0.5 µg/mL,Homo sapiens [17],40%
same,% responders at 0.5 µg/mL,Homo sapiens [18],50%
same,% responders at 5 µg/mL,Homo sapiens [19],80%
same,% responders at 5 µg/mL,Homo sapiens [20],100%
same,% responders at 50 µg/mL,Homo sapiens [21],100%
same,% responders at 50 µg/mL,Homo sapiens [22],100%
same,Activity,Homo sapiens [23],1
same,IC50,MCF7 [3],720 nM
same,IC50,MCF7 [4],430 nM
same,Activity,Homo sapiens [24],4
CCN(CC)CC(O)CNc1ccc(NCC2CO2)c2c1C(=O)c1ccccc1C2=O.O=C(O)/C=C/C(=O)O (centres undefined),IC50,RPMI-8226 [1],10 nM
same,IC50,RPMI-8226 [2],9 nM
same,Activity,Homo sapiens [25],1
same,Activity,Homo sapiens [26],1
same,Activity,Homo sapiens [27],1
same,Activity,Homo sapiens [28],0
same,Activity,Homo sapiens [29],1
same,Activity,Homo sapiens [30],1
same,Activity,Homo sapiens [31],2
same,Activity,Homo sapiens [32],2
same,Activity,Homo sapiens [33],2
same,Activity,Homo sapiens [34],4
same,Activity,Homo sapiens [35],4
same,Activity,Homo sapiens [36],4
same,Activity,Homo sapiens [37],8
same,Activity,Homo sapiens [38],1
same,Activity,Homo sapiens [39],8
same,% responders at 0.5 µg/mL,Homo sapiens [17],40%
same,% responders at 0.5 µg/mL,Homo sapiens [18],89%
same,% responders at 5 µg/mL,Homo sapiens [19],80%
same,% responders at 5 µg/mL,Homo sapiens [20],89%
same,% responders at 50 µg/mL,Homo sapiens [21],80%
same,% responders at 50 µg/mL,Homo sapiens [22],100%
same,IC50,MCF7 [3],20 nM
same,IC50,MCF7 [4],40 nM
CCN(CC)CC(O)CNc1ccc(N)c2c1C(=O)c1ccccc1C2=O (centres undefined),IC50,MCF7 [4],6000 nM
COc1cccc2c1C(=O)c1c(O)c3c(c(O)c1C2=O)C[C@@](O)(C(=O)CO)C[C@@H]3O[C@H]1C[C@H](N)[C@H](O)[C@H](C)O1 [DOXORUBICIN],IC50,RPMI-8226 [1],33 nM
same,IC50,RPMI-8226 [2],560 nM
O=C1c2c(O)ccc(O)c2C(=O)c2c(NCCNCCO)ccc(NCCNCCO)c21 [MITOXANTRONE],IC50,RPMI-8226 [1],30 nM
same,IC50,RPMI-8226 [2],180 nM
same,IC50,MCF7 [3],4000 nM
same,IC50,MCF7 [4],5 nM
